Hits are enriched below; roughly 2.9% of the tested compounds scored in any of these assays.
Insulin prom up: MIN6 insulin promoter up-regulation; z-score at 5 µM; AID 1625; hit rate 0.3% among 190,000; MIN6 insulin promoter-GFP reporter, high-content imaging; stronger effect = higher value;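 active = z-score above 3 at 5 µM with at least 500 cells counted in the well; inconclusive = wells under 500 cells, flagged as cytotoxic or low count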
Wee1 stabilizer: blocks degradation of human Wee1 kinase; P30291; HeLa Luc-Wee1K328M stability, luciferase luminescence; 100% = proteasome inhibitor MG132 effect; reporter increase, % at 5 µM; hit rate 1.2% among 220,000; AID 1321;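 active = activation above the mean of all tested compounds plus 3 SD, set per screening run, cut at about 8.8% in these data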;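 note: cells exposed to compound for 20 h before luminescence read; 0% = DMSO alone and 100% = MG132 at 30 µM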
Target sequence (P30291 whole entry K328M): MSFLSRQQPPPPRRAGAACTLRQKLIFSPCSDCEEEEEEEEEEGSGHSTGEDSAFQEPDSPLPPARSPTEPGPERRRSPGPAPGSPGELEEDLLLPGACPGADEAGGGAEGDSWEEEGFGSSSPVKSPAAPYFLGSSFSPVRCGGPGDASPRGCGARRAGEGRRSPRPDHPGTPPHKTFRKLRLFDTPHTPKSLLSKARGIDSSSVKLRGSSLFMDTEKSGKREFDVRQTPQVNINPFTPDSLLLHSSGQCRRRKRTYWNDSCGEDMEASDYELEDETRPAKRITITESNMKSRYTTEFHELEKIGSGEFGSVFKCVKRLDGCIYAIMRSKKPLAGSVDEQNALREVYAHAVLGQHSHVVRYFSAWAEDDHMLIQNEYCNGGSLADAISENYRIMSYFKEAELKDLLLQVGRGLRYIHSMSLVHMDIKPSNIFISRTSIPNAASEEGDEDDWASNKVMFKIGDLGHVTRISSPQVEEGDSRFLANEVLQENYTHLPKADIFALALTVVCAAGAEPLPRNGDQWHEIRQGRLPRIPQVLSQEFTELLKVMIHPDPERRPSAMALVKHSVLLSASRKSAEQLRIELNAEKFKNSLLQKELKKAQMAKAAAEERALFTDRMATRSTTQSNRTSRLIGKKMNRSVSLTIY
MT stabilize HCS: stabilizes microtubules in HeLa cells. HeLa tubulin immunostaining HCS, 24 h; share of cells brighter than vehicle mean+2SD. % tubulin-high responders, % at 10 µM. hit rate 0.83% among 200,000;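 active = plate Z-score above 3 for both tubulin-high and condensed-nucleus cell shares, with cell loss under 80%, at 10 µM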;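 note: anti alpha tubulin signal scored within the nucleus-defined area of each cell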
Autophagy HCS: alters autophagy in cells; hit rate 0.98% among 190,000; AID 463193; MEF GFP-LC3 puncta imaging; test concentration mostly 10 µM; calls only at 10 µM (by protocol);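 active = percentage of spot-positive cells more than 3 SD above its plate mean, without a fluorescence outlier flag or 80% toxicity; inconclusive = no clear call, values can overlap the other calls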;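 note: spot-positive cell cutoff set from DMSO-treated cells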
bCat nuc transl: beta-catenin nuclear translocation modulation; HeLa beta-catenin nuclear translocation, immunofluorescence imaging; nuclear translocation activity, % at 5 µM; hit rate 0.3% among 190,000; AID 1665;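 active = nuclear translocation activity above 50% at 5 µM, with a well cell count of 50 or more; inconclusive = wells under 50 cells across six images, flagged as toxic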;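 note: per-cell ratio of nuclear to cytoplasmic median beta-catenin stain intensity; plate controls were DMSO negative control for no effect and GSK-3 inhibitor IX positive control for full effect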
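Assay system: human HeLa cells, native beta-catenin; doses: 5 µM primary, 0.02–20 µM confirmation; incubation: compound treatment 24 h, 37°C, 5% CO2; technique: fluorescence imaging of beta-catenin antibody stain plus DAPI; measure: % activation, nuclear-to-cytoplasmic median beta-catenin signal ratio per cell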
Numbers without * were called inactive; i = inactive; ? = inconclusive; · = no result given; + = active, no number.

SMILES | Insulin prom up | Wee1 stabilizer | MT stabilize HCS | Autophagy HCS | bCat nuc transl
CCOC(=O)c1c(NC(C)=O)sc2c(OCC(O)CNC(C)(C)C)c(Br)ccc12 (stereo not given) | 1.4 | 0 | 82 | + | -2
CCC(C(=O)OCC(=O)Nc1cccc(S(=O)(=O)NC2=NCCCCC2)c1)c1ccccc1 (stereo not given) | 4* | 2 | 3 | i | -5
CC1CN(C)C(C)c2c1oc1ccc([N+](=O)[O-])cc21 (stereo not given) | -0.23 | 2 | 3 | + | 0
Cc1ccc(CSc2nnc(CNc3ccc(F)cc3)o2)cc1 | 0.27 | 9.6* | 2 | i | ·
CCc1nnc(NC(=O)c2cc(S(=O)(=O)N3CCCCC3)ccc2N2CCOCC2)s1 | -0.03 | 1 | 3 | + | -4
O=C(c1ccc(Cl)c(S(=O)(=O)N2CCOCC2)c1)N1CCN(Cc2ccccc2)CC1 | · | -4 | 3 | i | 1
Cc1ccc(S(=O)(=O)N2CCCCC2)cc1NC(=O)COC(=O)Cc1cccc(C(F)(F)F)c1 | 0.4 | -2 | 3 | i | 0
Cn1c(N)c(C(=O)COC(=O)c2ncc(Cl)c(Cl)c2Cl)c(=O)n(C)c1=O | -0.53 | 0 | 3 | i | -3
O=C(COc1ccc(Cl)cc1)N1CCCC1 | · | -1 | 2 | i | -2
COc1ccc(N2CCN(C(=O)c3c(-c4ccccc4)noc3C)CC2)cc1 | -0.35 | -1 | 5 | · | -4
CCOc1cccc(C2NC(=S)NC(C)=C2C(=O)Nc2ccccc2)c1 (stereo not given) | · | 7 | 14* | i | 1
COc1ccc(N=c2oc3ccccc3cc2C(=O)Nc2ccccn2)cc1OC | 0.03 | 1 | 2 | + | 1
O=C(Nc1nnc(C(F)(F)F)s1)c1ccc(Br)s1 | -2.3 | 9.8* | 8 | i | -8
CC(C)CC(NC(N)=O)C(=O)NCCc1ccc(Cl)cc1 (stereo not given) | 0.01 | 11* | 2 | i | -1
Nc1nc(Nc2ccccc2F)nc(NCc2ccccc2)c1[N+](=O)[O-] | -0.64 | 9.6* | · | · | -1
NC(N)=N/N=C/c1ccc(OS(=O)(=O)c2ccccc2)cc1 | -1.4 | -1 | 9.2* | i | 24
CCOC(=O)COc1c(/C=N\O)cc(Cl)cc1OC | -0.02 | -3 | 2 | i | 0
Cc1nnc(SCC(=O)N2c3ccccc3CC2C)[nH]c1=O (stereo not given) | 1 | -3 | 4 | i | -1
COc1ccc(C2CC(c3c(O)cc(C)oc3=O)=NCCS2)c(OC)c1 (stereo not given) | 0.28 | -1 | 10 | i | 110*
CC(=O)Nc1ccccc1OC(C)C(=O)N1CC(C)CC(C)C1 (stereo not given) | 0.56 | -1 | · | · | -2
Cc1cc(C)c(C)c(OCCCN(C)C)c1 | 0.06 | -1 | 2 | i | 3
Clc1ccc(-n2nnnc2Sc2ncnc3sccc23)cc1 | · | -2 | 4 | + | ·
COC(=O)c1sccc1NC(=O)/C=C\c1ccc(Cl)cc1Cl | 2.2 | 1 | 3 | + | -2
C=CCN=C(NC#N)SCC(=O)c1cccc(OC)c1 | · | 1 | 4 | i | 1
O=C(NCc1ccco1)C1CCCN1C(=O)Nc1ccccc1Cl (stereo not given) | 0.31 | -2 | 1 | i | 0
SMILES | Insulin prom up | Wee1 stabilizer | MT stabilize HCS | Autophagy HCS | bCat nuc transl
C/C=C/c1ccc(OCCCCOc2ccccc2C(C)=O)c(OC)c1 | 0.03 | 0 | 2 | i | 3
CCCOC(=O)c1ccc(NC(=O)c2ccccc2[N+](=O)[O-])cc1 | 0.03 | 7 | 2 | i | -2
O=C(NCCc1ccccc1)c1ccncc1 | 0.71 | 11* | 6 | i | -2
COc1ccccc1-n1c(SCC(=O)Nc2cc(C)on2)nc2c(c1=O)SCC2 | -0.5 | -1 | 5 | + | -2
O=C(CC1C(=O)NCCN1Cc1ccc(-c2ccccc2)cc1)NCC1CC1 (stereo not given) | · | 2 | 1 | i | 6
COc1ccc(C2C(C(=O)Nc3ccccc3OC)=C(C)Nc3ncnn32)cc1 (stereo not given) | 0.98 | -1 | 4 | + | ·
COc1ccccc1C1=NNC(=Nc2cccc(S(=O)(=O)N(C)C)c2)SC1 | -2.4 | -3 | 3 | i | 1
O=C(O)CN1C(=O)NC2(CCOc3ccccc32)C1=O (stereo not given) | 0.55 | 9.8* | · | · | -2
CNC(=O)CN(c1ccc(F)cc1)S(=O)(=O)c1cc(C)ccc1OC | · | -4 | 2 | i | ·
C/C(=N\NC(=O)c1nn(C)c(C)c1Br)c1ccc(NC(=O)c2ccccc2F)cc1 | -0.26 | 6 | 2 | i | -5
COc1ccc(N=c2oc3c(OC)cccc3cc2C(=O)NCc2ccco2)cc1OC | -0.76 | 2 | 8 | + | 0
N#CC1=C(N)SC(N)=C(C#N)C1c1ccc([N+](=O)[O-])cc1 | 0.04 | 10* | 4 | i | -2
N#CC(C#N)=C1C=C2C=C(N3CCCCCC3)CCC2CC1 (stereo not given) | · | 2 | 3 | ? | -1
CCCC(c1nnnn1C(C)(C)C)N1CCN(C(=O)c2ccco2)CC1 (stereo not given) | 0.57 | -4 | 3 | i | 0
Cc1nn(Cc2ccccc2)c(Cl)c1/C=C/C(=O)OCC(=O)N1CCCC1=O | -0.03 | -1 | 6 | i | 0
Cc1ccc(-c2nc(NC(=O)c3nn(C)cc3[N+](=O)[O-])sc2C)cc1C | -0.31 | 3 | 49 | i | 32
CCOc1ccc(Cn2c3ccc(OC)cc3c3nc4ccccc4nc32)cc1 | 0 | 1 | 3 | + | -5
Cc1cc2c(cc(C(=O)OCC(=O)NCc3cccs3)n2C(C)C)o1 | -1.8 | 6 | 30* | + | 65*
COc1ccc(NC(=O)Cn2nnc(-c3ccccc3NC(=O)c3cccs3)n2)cc1 | -0.34 | -1 | 19* | i | -1
NC(=O)[C@@H]1CCCCNc2c(F)cc([N+](=O)[O-])cc2C(=O)N[C@@H](CC(=O)O)C(=O)NCC(=O)N1 | 0.61 | 17* | 4 | i | -2
C=CC(=O)NC(NC(=O)C=C)c1ccccc1F | -0.62 | 9 | · | · | 1
N#Cc1c(C(F)(F)F)cc(-c2ccccc2)nc1SCC(=O)Nc1sc2c(c1C#N)CCC2 | -0.03 | 1 | 14 | + | 0
COc1cccc(CNn2cnnc2)c1O | -0.36 | 0 | 2 | i | 0
C=CCn1c(SCc2c(C)noc2C)nc2cc(C(=O)O)ccc2c1=O | · | -3 | 35* | i | ·
COC(=O)c1ccccc1NC(=O)Cn1c(-c2nonc2N)nc2ccccc21 | -0.28 | 5 | 19* | + | 27
COc1ccc(CCc2nnc(CCC(=O)NCc3ccc4ncccc4c3)o2)cc1 | 0.51 | 1 | 4 | i | -3
O=C1N/C(=N\c2ccccn2)SC1Cc1ccccc1Cl (stereo not given) | -0.11 | 2 | · | · | 4
CCc1ccc(N/C(N)=N/c2nc(CSc3ccccn3)cc(=O)[nH]2)cc1 | -1.1 | 3 | 17* | i | 1
COc1ccc(CN2C(=O)NC3(CCCCCC3)C2=O)cc1F | -0.39 | · | · | · | -6

High-throughput results as filed in PubChem BioAssay.
